Calls of active or inactive are those of the source.
Experiments:
INS1 [1] = test: Protection against tunicamycin ER stress-induced suppression of PDX1 mRNA expression in rat INS-1 cells up to 1 uM after 24 hrs by qRT-PCR analysis; assay type: functional, cell-based
How it was run: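 INS-1 cells were exposed to tunicamycin 0.1 μg/mL with compound or DMSO for 24 h. INS1, INS2, PDX1 and MafA mRNA were measured by qRT-PCR and normalized to cyclophilin A by the comparative Ct method. Triplicate wells, 3 independent experiments.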

Beta-TC6 = test: Cytoprotective activity in mouse BetaTC6 cells assessed as protection against tunicamycin-induced ER stress-mediated reduction in cell viability after 3 days by CellTiter-Glo assay; assay type: functional, cell-based
How it was run: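 βTC6 cells, 3×10^3 per well, were exposed to tunicamycin 0.3 μg/mL with compound or DMSO for 72 h. Intracellular ATP was read by luminescence and expressed as fold of no-tunicamycin cells. Triplicate wells, three independent experiments.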

INS1 [2] = test: Cytoprotective activity against tunicamycin ER stress-induced apoptosis in rat INS-1 cells assessed as inhibition of tunicamycin-induced cleaved PARP expression up to 1 uM after 24 hrs by Western blot analysis; assay type: functional, cell-based
How it was run: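 INS-1 cells, 8×10^5 per 60-mm dish, were exposed to tunicamycin 0.1 μg/mL plus compound or DMSO for 24 h. 20 μg lysate protein was run on 7% SDS-PAGE and immunoblotted for cleaved caspase-3 and PARP (1:1000), with α-tubulin as loading control; 3 independent experiments.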

INS1 [3] = test: Protection against tunicamycin ER stress-induced suppression of glucose-stimulated insulin secretion in rat INS-1 cells after 24 hrs by ELISA; assay type: functional, cell-based
How it was run: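 INS-1 cells were given tunicamycin 0.1 μg/mL and compound for 24 h, preincubated 1 h in KRBH (pH 7.4, 2% BSA) with 2.5 mM glucose, then given 1 h at low or high glucose. Secreted insulin was measured by ELISA and corrected for total protein (Bradford). Triplicate wells, three independent experiments.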

[4] = molecular target: T1, Eukaryotic translation initiation factor 2-alpha kinase 3 (Rattus norvegicus) (UniProt Q9Z1Z1); test: Inhibition of tunicamycin ER stress-induced PERK activation in rat INS-1 cells assessed as suppression of tunicamycin-induced increase in ATF4 protein levels up to 10 uM after 8 hrs by Western blot analysis; assay type: cell-based
T1 sequence (whole entry): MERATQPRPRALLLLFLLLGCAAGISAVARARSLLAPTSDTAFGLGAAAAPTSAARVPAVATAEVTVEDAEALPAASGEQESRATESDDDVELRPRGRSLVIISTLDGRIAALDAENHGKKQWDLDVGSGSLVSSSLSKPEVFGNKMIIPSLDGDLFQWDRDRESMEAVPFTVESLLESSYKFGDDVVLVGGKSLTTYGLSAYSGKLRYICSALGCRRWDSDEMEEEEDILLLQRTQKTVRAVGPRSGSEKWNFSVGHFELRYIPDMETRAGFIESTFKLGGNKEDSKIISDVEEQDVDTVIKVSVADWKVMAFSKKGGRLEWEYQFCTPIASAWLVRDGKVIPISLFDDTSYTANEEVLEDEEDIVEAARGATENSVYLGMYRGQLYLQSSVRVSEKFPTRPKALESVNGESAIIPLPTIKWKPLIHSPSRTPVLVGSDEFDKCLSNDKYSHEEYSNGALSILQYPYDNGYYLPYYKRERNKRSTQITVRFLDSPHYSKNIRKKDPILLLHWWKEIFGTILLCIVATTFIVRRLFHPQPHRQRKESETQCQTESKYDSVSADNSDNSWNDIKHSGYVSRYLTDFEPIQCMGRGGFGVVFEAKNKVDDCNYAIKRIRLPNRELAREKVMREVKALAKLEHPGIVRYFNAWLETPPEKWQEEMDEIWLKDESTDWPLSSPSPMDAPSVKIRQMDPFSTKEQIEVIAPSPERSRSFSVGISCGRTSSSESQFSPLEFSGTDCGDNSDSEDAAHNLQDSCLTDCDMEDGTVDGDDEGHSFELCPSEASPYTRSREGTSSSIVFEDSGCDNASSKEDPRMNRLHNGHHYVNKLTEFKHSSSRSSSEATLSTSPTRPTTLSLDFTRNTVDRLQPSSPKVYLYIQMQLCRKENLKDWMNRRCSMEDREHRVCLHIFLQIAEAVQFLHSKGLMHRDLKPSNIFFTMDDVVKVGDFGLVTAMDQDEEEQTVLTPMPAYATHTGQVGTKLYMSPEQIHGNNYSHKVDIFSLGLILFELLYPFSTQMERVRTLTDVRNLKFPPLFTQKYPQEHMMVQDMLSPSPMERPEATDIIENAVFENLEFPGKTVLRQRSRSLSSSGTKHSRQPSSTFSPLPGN
How it was run: (§1)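 INS-1 cells were exposed to tunicamycin 0.1 μg/mL with compound or DMSO for 8 h. Lysates were immunoblotted for ATF4 and CHOP (1:1000). Bands were quantified by densitometry and normalized to α-tubulin; 3 independent experiments.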

[5] = molecular target: T1, Eukaryotic translation initiation factor 2-alpha kinase 3 (Rattus norvegicus); test: Inhibition of tunicamycin ER stress-induced PERK activation in rat INS-1 cells assessed as suppression of tunicamycin-induced increase in CHOP protein levels up to 10 uM after 8 hrs by Western blot analysis; assay type: cell-based; how it was run: as §1
[6] = molecular target: T2, Cyclic AMP-dependent transcription factor ATF-6 alpha (Rattus norvegicus) (UniProt G3V909); test: Inhibition of tunicamycin ER stress-induced ATF6 activation in rat INS-1 cells assessed as suppression of increase in Bip mRNA levels up to 10 uM after 8 hrs by qRT-PCR analysis; assay type: cell-based
T2 sequence (whole entry): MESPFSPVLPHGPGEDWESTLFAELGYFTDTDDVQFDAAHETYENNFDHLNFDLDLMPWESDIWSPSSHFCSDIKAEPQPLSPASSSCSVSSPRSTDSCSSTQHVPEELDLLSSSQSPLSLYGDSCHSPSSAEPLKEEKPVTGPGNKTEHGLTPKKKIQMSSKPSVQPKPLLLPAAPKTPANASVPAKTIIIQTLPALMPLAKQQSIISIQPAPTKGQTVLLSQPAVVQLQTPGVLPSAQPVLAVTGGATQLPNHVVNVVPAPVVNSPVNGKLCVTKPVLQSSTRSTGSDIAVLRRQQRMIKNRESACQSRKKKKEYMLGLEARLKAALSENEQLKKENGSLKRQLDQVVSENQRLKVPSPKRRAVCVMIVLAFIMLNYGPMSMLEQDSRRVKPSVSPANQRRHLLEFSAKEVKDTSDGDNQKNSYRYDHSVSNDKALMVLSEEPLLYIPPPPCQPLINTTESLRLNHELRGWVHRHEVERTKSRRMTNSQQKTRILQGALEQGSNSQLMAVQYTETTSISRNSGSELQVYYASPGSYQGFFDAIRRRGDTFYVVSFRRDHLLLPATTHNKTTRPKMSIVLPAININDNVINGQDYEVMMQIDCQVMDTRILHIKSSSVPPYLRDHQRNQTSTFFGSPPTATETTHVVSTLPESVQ
How it was run: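 INS-1 cells, 4×10^5 per well, were exposed to tunicamycin 0.1 μg/mL with compound or DMSO for 8 h. qRT-PCR for ATF4, CHOP, Bip, GRP94, or spliced XBP1 using splicing-specific primers. Values were normalized to cyclophilin A by ΔΔCt and given as fold over untreated control. Triplicate wells, 3 independent experiments.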

O=C(NCc1ccc(C(F)(F)F)cc1)c1cccc(CN2CCCCC2)c1
active: Activity (INS1 [1]) | Activity (Beta-TC6) Dose-dependent effect | inhibition (INS1 [2]) | Activity (INS1 [3]) | inhibition [4] | inhibition [5] | inhibition [6]

— ChEMBL document CHEMBL4038317, “Discovery of a Benzamide Derivative That Protects Pancreatic β-Cells against Endoplasmic Reticulum Stress” (J Med Chem, 2017)
